# Laboratory results reported in ChEMBL document CHEMBL4402562, “Discovery of Novel Peptidomimetic Boronate ClpP Inhibitors with Noncanonical Enzyme Mechanism as Potent Virulence Blockers in Vitro and in Vivo” (J Med Chem, 2020).
# Active and inactive are the calls of the source. No cut-off for these calls is given here. Where a SMILES comes first, the peptide text is derived from it. The star is where a group is joined. Cbz = O=C(OCc1ccccc1)*; CH2Cl = ClC*
# Columns and labels:
# [1] = biological target: ATP-dependent Clp protease proteolytic subunit (Escherichia coli (strain K12), UniProt P0A6G7); assay: Inhibition of Escherichia coli ClpP
# [2] = biological target: T1, ATP-dependent Clp protease proteolytic subunit (Staphylococcus aureus (strain NCTC 8325), UniProt Q2G036); assay: Binding affinity to N-terminal His6-sumo-tagged full length Staphylococcus aureus ClpP expressed in Escherichia coli […] assessed as shifting of melting peak of SaClpP by differential scanning calorimetry analysis
# T1 sequence (Q2G036 whole entry): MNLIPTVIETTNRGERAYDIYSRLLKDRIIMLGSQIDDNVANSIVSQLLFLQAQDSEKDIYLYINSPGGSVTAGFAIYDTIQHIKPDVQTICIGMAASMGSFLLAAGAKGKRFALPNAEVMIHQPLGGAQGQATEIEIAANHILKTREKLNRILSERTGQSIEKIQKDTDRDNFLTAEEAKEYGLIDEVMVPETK
# In short: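 DSC: 0.5 mg/mL (25 µM) SaClpP with 100 µM compound or two-fold dilution series, RT; scanned 30-90 °C at 1 °C/min, buffer-buffer scan subtracted; Tm from thermogram peak maximum; single run.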
# [3] = Inhibition of human ClpP (57 to 277 residues) expressed in Escherichia coli […] pre-incubated for 10 mins before Ac-WLA-AMC addition and measured after 1 hr by fluorescence based assay relative to control
# In short: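 hClpP (3.5 μM monomer) in 25 mM Tris-HCl pH 8.0, 100 mM KCl. Preincubated 10 min at RT with inhibitor, two-fold dilutions over 8 steps from 100 μM. Then 100 μM Ac-WLA-AMC, 380/440 nm for 1 h at 37 °C, slopes normalized to DMSO. Thrice, triplicate wells.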
# [4] = biological target: T2, ATP-dependent Clp protease proteolytic subunit (Staphylococcus aureus (strain NCTC 8325)) (UniProt Q2G036); assay: Binding affinity to N-terminal His6-sumo-tagged full length Staphylococcus aureus ClpP expressed in Escherichia coli […] assessed as melting temperature at 100 uM by differential scanning calorimetry analysis (reference value: 50.8 degC)
# T2 sequence (whole entry): T1 sequence (Q2G036 whole entry)
# In short: (§1)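 DSC: SaClpP at 0.5 mg/mL (25 μM) incubated at RT with 100 μM inhibitor in assay buffer. Scanned at 1 °C/min over 30–90 °C, with a buffer-buffer scan subtracted. Tm taken as the thermogram peak maximum. Run once, single sample.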
# [5] = biological target: T2, ATP-dependent Clp protease proteolytic subunit (Staphylococcus aureus (strain NCTC 8325)); assay: (§2) Inhibition of N-terminal His6-sumo-tagged full length Staphylococcus aureus ClpP expressed in Escherichia coli BL2 (DE3) at 3 uM pre-incubated for 10 mins before 200 uM to 1 mM Suc-LY-AMC addition and measured after 1 hr by fluorescence based assay relative to control
# In short: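 SaClpP (1 μM) in 100 mM Hepes pH 7.0, 100 mM NaCl preincubated 10 min at RT with 3 μM inhibitor. Suc-LY-AMC at 200 μM or 1 mM, fluorescence at 380/440 nm for 1 h at 37 °C. Slope relative to DMSO; three independent replicates.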
# [6] = biological target: T2, ATP-dependent Clp protease proteolytic subunit (Staphylococcus aureus (strain NCTC 8325)); assay: as §2, with “[…] assessed as enzyme activity recovery level” for “(DE3)”, “20-fold molar excess” for “3 uM”, “before” for “before 200 uM to 1 mM”, “hr followed by dialysis up to 72 hrs” for “hr”; set-up: scale not given: the % may be the effect or the level left
# In short: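 ClpP (1 μM, 100 mM Hepes pH 7.0, 100 mM NaCl) incubated 1 h at RT with 20-fold molar excess inhibitor or DMSO. Dialyzed at 4 °C, buffer changed after 6 h and then every 24 h. Aliquots assayed for peptidase activity with Suc-LY-AMC. Thrice, single sample.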
# [7] = Inhibition of AlgW (unknown origin) up to 100 uM pre-incubated for 10 mins before Abz-T-V-A-W-pNA addition and measured after 1 hr by fluorescence based assay
# [8] = biological target: 20S proteasome (Homo sapiens) (UniProt P49721+P20618+P28074+P28062+P28065+P28072+P25786+P25787+P25788+P25789+P28066+P60900+O14818+Q8TAA3+P40306+A5LHX3+P49720+P28070+Q99436); assay: Inhibition of 20S proteasome (unknown origin) pre-incubated before Suc-LLVY-AM addition and measured after 1 hr by fluorescence based assay; format: protein-complex assay
# [9] = biological target: Coagulation factor X (Homo sapiens) (UniProt P00742); assay: Inhibition of human F10a up to 100 uM pre-incubated for 10 mins before Pefachrome Fxa addition and measured after […] based assay
# [10] = test system: Staphylococcus aureus; assay: Inhibition of Staphylococcus aureus ClpXP expressed in Escherichia coli […] at 1 to 100 uM using FITC-casein substrate in presence of ATP-regenerating system incubated for 50 mins by fluorescence based assay
# In short: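 3.6 μM SaClpP with 3 μM SaClpX in 25 mM Hepes pH 7.5, 20 mM MgCl2, 30 mM KCl, 0.03% Tween 20, 10% glycerol, 2 mM DTT. ATP regeneration: 4 mM ATP, 20 U/mL creatine kinase, 16 mM creatine phosphate. FITC-casein 0.048 mg/mL, 494/521 nm for 50 min; slope 300–1200 s vs DMSO. Thrice, triplicate wells.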
# [11] = Inhibition of Pseudomonas aeruginosa ClpP1 expressed in Escherichia coli […] pre-incubated for 10 mins before Suc-LY- AMC addition and measured after 1 hr by fluorescence based assay relative to control
# In short: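 PaClpP1 (0.5 μM monomer) in 25 mM Tris-Cl pH 7.5, 150 mM NaCl. Preincubated 10 min at RT with inhibitor, two-fold dilutions over 8 steps from 50 μM. Then 50 μM Suc-LY-AMC, 380/440 nm for 1 h at 37 °C, slopes normalized to DMSO. Thrice, triplicate wells.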
# [12] = biological target: T2, ATP-dependent Clp protease proteolytic subunit (Staphylococcus aureus (strain NCTC 8325)); assay: Binding affinity to N-terminal His6-sumo-tagged full length Staphylococcus aureus ClpP expressed in Escherichia coli […] assessed as change in melting temperature at 100 uM by differential scanning calorimetry analysis; in short: as §1
# [13] = biological target: T1, ATP-dependent Clp protease proteolytic subunit; assay: Binding affinity to N-terminal His6-sumo-tagged full length Staphylococcus aureus ClpP expressed in Escherichia coli […] by ITC analysis
# In short: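 ITC at 500 rpm stirring after 150 s equilibration. A discarded 1 μL first injection, then 19 injections of 2 μL over 5 s each, 2–3 min apart, into 200 μL sample cell. Reference power 7 μcal/s, high gain, 5-s filter, baseline-corrected fit.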
# Chain of ATP-dependent Clp protease proteolytic subunit (Escherichia coli (strain K12), UniProt P0A6G7) (P0A6G7 whole entry): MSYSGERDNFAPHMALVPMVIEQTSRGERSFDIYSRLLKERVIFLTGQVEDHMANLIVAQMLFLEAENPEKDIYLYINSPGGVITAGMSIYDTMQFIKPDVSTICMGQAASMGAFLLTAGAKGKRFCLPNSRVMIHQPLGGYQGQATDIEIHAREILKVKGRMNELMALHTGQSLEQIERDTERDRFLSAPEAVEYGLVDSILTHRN
# Chain of Coagulation factor X (Homo sapiens) (P00742 41-179 limits assumed): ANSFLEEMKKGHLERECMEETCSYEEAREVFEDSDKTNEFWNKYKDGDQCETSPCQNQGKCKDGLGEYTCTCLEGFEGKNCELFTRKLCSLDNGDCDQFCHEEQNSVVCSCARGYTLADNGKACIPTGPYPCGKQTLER
# Chain of Coagulation factor X (Homo sapiens) (P00742 235-488 limits assumed): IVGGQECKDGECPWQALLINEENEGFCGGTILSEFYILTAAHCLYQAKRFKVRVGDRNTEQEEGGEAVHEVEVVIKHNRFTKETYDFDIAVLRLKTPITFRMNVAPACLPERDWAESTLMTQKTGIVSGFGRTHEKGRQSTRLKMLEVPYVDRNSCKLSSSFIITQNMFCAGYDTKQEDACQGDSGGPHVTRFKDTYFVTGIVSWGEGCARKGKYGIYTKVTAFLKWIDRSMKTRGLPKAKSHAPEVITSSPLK
IC50 [1],EC50 [2],IC50 [3],Tm [4],inhibition [5],Activity [6],inhibition [7],inhibition [8],inhibition [9],inhibition [10],IC50 [11],ΔTm [12],Kd [13],SMILES
14.4 µM,–,–,–,–,–,–,–,–,–,–,–,–,CC(C)C[C@H](NC(=O)OCc1ccccc1)C(=O)N[C@@H](Cc1ccc(O)cc1)C(=O)CCl (Cbz-Leu-Tyr-CH2Cl)
–,19.9 µM,3 to 25 µM,66.5 °C,Active,100%,inactive,Active,inactive,inactive,3 to 25 µM,29.5 to 42.2 °C,7.3 µM,CC(C)C[C@H](NC(=O)CNC(=O)c1cc(Cl)ccc1Cl)B1OC(=O)CC(CC(=O)O)(C(=O)O)O1 (stereo partly drawn)
